Experimental data as given in ChEMBL document CHEMBL1926532, “Bioactive myrsinol diterpenoids from the roots of Euphorbia prolifera” (J Nat Prod, 2011).

Key:
[1] = system: SH-SY5Y; assay: Neuroprotective activity against MPP+-induced human SH-SY5Y cell death assessed as cell viability at 10 uM pretreated for 2 hrs prior to MPP+ induction by MTT assay relative to control; type: functional; settings: read-out: Activity
Method in brief: (§1)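 SH-SY5Y cells in DMEM with 10% FBS and penicillin/streptomycin at 37 °C, 5% CO2. Detached with 1 mM EGTA in PBS for 15 min, seeded at 1 × 10^4 cells/well, grown 24 h. Pretreated 2 h with compound (3, 10, 30 μM), then MPP+ medium. MTT (0.5 mg/mL final) added for 4 h; formazan read at 490 nm. Viability expressed against vehicle control (100). Triplicates, mean ± SEM, ANOVA/Student–Newman–Keuls.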

[2] = system: SH-SY5Y; assay: Neuroprotective activity against MPP+-induced human SH-SY5Y cell death assessed as cell viability at 3 uM pretreated for 2 hrs prior to MPP+ induction by MTT assay relative to control; type: functional; settings: read-out: Activity; method in brief: as §1
[3] = system: SH-SY5Y; assay: Neuroprotective activity against MPP+-induced human SH-SY5Y cell death assessed as cell viability at 30 uM pretreated for 2 hrs prior to MPP+ induction by MTT assay relative to control; type: functional; settings: read-out: Activity; method in brief: as §1
[4] = system: SH-SY5Y; assay: Cytotoxicity against human SH-SY5Y cells assessed as cell viability at 3 to 30 uM by MTT assay; type: cell-based

Compound	viability at 10 µM [1] [%]	viability at 3 µM [2] [%]	viability at 30 µM [3] [%]	Activity [4]
CC(=O)O[C@@H]1[C@@H]2[C@@H](OC(C)=O)[C@@]34CO[C@@](C)([C@H](OC(=O)c5ccccc5)[C@@]2(O)C[C@@H]1C)[C@@H]3[C@@H]1[C@@H](C[C@]1(C)OC(C)=O)[C@@H](OC(=O)c1ccccc1)C4=O [EUPHORBIAPROLIFERIN E]	76	67.1	82.1	–
C=C(C)[C@H]1C=C[C@@H](OC(C)=O)[C@@]23CO[C@@](C)([C@H](OC(C)=O)[C@@]4(OC(C)=O)C[C@H](C)[C@H](OC(=O)CC)[C@@H]4[C@H]2OC(C)=O)[C@H]13 [EUPHORBIAPROLIFERIN G]	78.3	65.6	88.7	–
CCC(=O)O[C@@H]1[C@@H]2[C@@H](OC(C)=O)[C@@]34CO[C@@](C)([C@@H](OC(=O)C(C)C)[C@@]2(OC(C)=O)C[C@@]1(C)OC(=O)C(C)C)[C@@H]3[C@@H](C(C)(C)OC(C)=O)C=C[C@H]4OC(C)=O (relative stereo) [EUPHORBIAPROLIFERIN A]	83.5	75.1	92.7	–
CCC(=O)O[C@@H]1[C@@H]2[C@@H](OC(C)=O)[C@@]34CO[C@@](C)([C@@H](OC(=O)c5ccccc5)[C@@]2(OC(C)=O)C[C@@]1(C)OC(C)=O)[C@@H]3[C@@H](C(C)(C)OC(C)=O)C=C[C@H]4OC(C)=O [EUPHORPROLITHERIN B]	81.7	70.3	92.2	–
C=C(C)[C@H]1C=C[C@@H](OC(=O)c2ccccc2)[C@@]23CO[C@@](C)([C@H](OC(=O)c4cccnc4)[C@@]4(OC(C)=O)C[C@H](C)[C@H](OC(=O)CC)[C@@H]4[C@@H]2OC(C)=O)[C@H]13	87.4	77.7	96.5	Non-toxic
Nc1nc2c(ncn2[C@@H]2O[C@H](CO)[C@@H](O)[C@H]2O)c(=O)[nH]1 [GUANOSINE]	77.3	68.1	87.3	–
CC(=O)O[C@@H]1[C@H]2[C@@H](OC(=O)C(C)C)[C@@H](C)C[C@]2(OC(C)=O)[C@@H](OC(C)=O)[C@]2(C)OC[C@]13C(=O)C=C[C@H](C(C)(C)OC(C)=O)[C@@H]23 [EUPHORBIAPROLIFERIN C]	75.4	68.3	81.3	–
CCC/C=C/C=C/C=C\CO[C@@H]1[C@@H](C)[C@]2(O)[C@@H]3C=C(C)C(=O)[C@H]3CC(CO)=C[C@H]2[C@@H]2C(C)(C)[C@]12OC(=O)C(C)C	77.3	69.6	84.1	–
CCC(=O)O[C@@H]1[C@@H]2[C@@H](OC(C)=O)[C@@]34CO[C@@](C)([C@H](OC(=O)c5ccccc5)[C@@]2(OC(C)=O)C[C@@H]1C)[C@@H]3[C@@H](C(C)(C)OC(C)=O)C=CC4=O [EUPHORBIAPROLIFERIN D]	71.3	68.7	88.6	–
C=C(C)[C@H]1C=C[C@@H](OC(=O)c2ccccc2)[C@@]23CO[C@@](C)([C@H](OC(C)=O)[C@@]4(OC(C)=O)C[C@H](C)[C@H](OC(=O)CC)[C@@H]4[C@@H]2OC(C)=O)[C@H]13	86.5	78.1	94.2	–
CCC(=O)O[C@@H]1[C@@H]2[C@@H](OC(=O)c3ccccc3)[C@@]3(COC(C)=O)[C@@H]([C@@H]4[C@H](C[C@H]3OC(C)=O)C4(C)C)[C@](C)(OC(C)=O)C(=O)[C@@]2(O)C[C@@H]1C	70.3	61.5	78.5	–
C=C(C)[C@H]1C=C[C@@H](OC(C)=O)[C@@]23CO[C@@](C)([C@H](OC(=O)c4ccccc4)[C@@]4(OC(C)=O)C[C@H](C)[C@H](OC(=O)CC)[C@@H]4[C@H]2OC(C)=O)[C@H]13 [EUPHORBIAPROLIFERIN F]	87.1	74.5	93.5	–
CCC(=O)O[C@@H]1[C@@H]2[C@@H](OC(C)=O)[C@@]34CO[C@@](C)([C@@H](OC(=O)c5ccccc5)[C@@]2(OC(C)=O)C[C@@H]1C)[C@@H]3[C@@H](C(C)(C)OC(C)=O)C=C[C@H]4OC(C)=O [PROLIFERIN C]	84.5	76.7	95.1	Non-toxic
CCC(=O)O[C@@H]1[C@@H]2[C@@H](OC(C)=O)[C@@]34CO[C@@](C)([C@@H](OC(=O)c5ccccc5)[C@@]2(OC(C)=O)C[C@@H]1C)[C@@H]3[C@@H]1[C@H](C[C@H]4OC(C)=O)C1(C)C [EUPHORBIAPROLIFERIN I]	88.9	84.8	101	Non-toxic
C=C(C)[C@H]1C=C[C@@H](OC(=O)c2ccccc2)[C@@]23CO[C@@](C)([C@@H](OC(=O)c4ccccc4)[C@@]4(OC(C)=O)C[C@H](C)[C@H](OC(=O)CC)[C@@H]4[C@H]2OC(C)=O)[C@H]13 [EUPHORPROLITHERIN C]	91.5	75.5	103	Non-toxic
CCC(=O)O[C@@H]1[C@@H]2[C@@H](OC(C)=O)[C@@]34CO[C@@](C)([C@@H](OC(=O)c5ccccc5)[C@@]2(OC(C)=O)C[C@@]1(C)OC(=O)c1ccccc1)[C@@H]3[C@@H](C(C)(C)OC(C)=O)C=C[C@H]4OC(C)=O [PROLIFERIN B]	95.4	82.1	112	Non-toxic
CCC(=O)O[C@@H]1[C@@H]2[C@@H](OC(C)=O)[C@@]34CO[C@@](C)([C@@H](OC(=O)c5ccccc5)[C@@]2(OC(C)=O)C[C@@]1(C)OC(=O)C(C)C)[C@@H]3[C@@H](C(C)(C)OC(C)=O)C=C[C@H]4OC(C)=O [PROLIFERIN A]	85.2	74.4	97.8	Non-toxic
CCCC(=O)O[C@@H]1[C@@H]2[C@@H](OC(C)=O)[C@@]34CO[C@@](C)([C@@H](OC(=O)c5ccccc5)[C@@]2(OC(C)=O)C[C@@H]1C)[C@@H]3[C@@H]1[C@H](C[C@H]4OC(C)=O)C1(C)C [EUPHORBIAPROLIFERIN J]	89.2	79.8	104	Non-toxic
C=C(C)[C@H]1C=C[C@@H](OC(=O)c2ccccc2)[C@@]23CO[C@@](C)([C@H](OC(=O)c4ccccc4)[C@@]4(OC(C)=O)C[C@H](C)[C@H](OC(C)=O)[C@@H]4[C@H]2OC(C)=O)[C@H]13 [EUPHORBIAPROLIFERIN H]	89.8	83.6	99.4	Non-toxic
CCCC(=O)O[C@@H]1[C@@H]2[C@@H](OC(C)=O)[C@@]34CO[C@@](C)([C@@H](OC(=O)c5ccccc5)[C@@]2(OC(C)=O)C[C@@]1(C)OC(=O)c1ccccc1)[C@@H]3[C@@H](C(C)(C)OC(C)=O)C=C[C@H]4OC(C)=O (relative stereo) [EUPHORBIAPROLIFERIN B]	93.2	74.8	109	Non-toxic
